Laboratory results from ChEMBL document CHEMBL1148284, “Antagonist analogue of 6-[3'-(1-adamantyl)-4'-hydroxyphenyl]-2-naphthalenecarboxylic acid (AHPN) family of apoptosis inducers that effectively blocks AHPN-induced apoptosis but not cell-cycle arrest” (2004).
Active and inactive are the calls of the source. The calls are words filed in the database; no cut-off is given here.

How the values were obtained:
NCI-H460 [1] = test: Inhibition of H460 cell proliferation after 144 hr treatment at 0.1E-6M; format: functional, Homo sapiens
In short: (§1)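 H460 lung cancer cells grown in RPMI 1640 with 10% FCS and treated 144 h (0.1% Me2SO vehicle). Nuclei stained with DAPI and scored under fluorescence microscopy. Value is the average of triplicates.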

NCI-H460 [2] = test: Inhibition of H460 cell proliferation after 144 hr treatment at 1E-6M; format: functional, Homo sapiens; in short: as §1
HL-60 [3] = test: Induction of apoptosis in HL60R leukemia cells after 24 hr r treatment at 0.1E-6M; format: functional, Homo sapiens
In short: (§2)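 Cells exposed to agonist in medium with 0.1% Me2SO vehicle: HL-60R for 24 h, MDA-MB-231 for 96 h. Cells fixed and stained with acridine orange; apoptotic nuclei scored by nuclear fragmentation in 200-cell fields. Percent apoptosis is the average of triplicates.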

HL-60 [4] = test: Induction of apoptosis in HL60R leukemia cells after 24 hr r treatment at 1E-6M; format: functional, Homo sapiens; in short: as §2
MDA-MB-231 [5] = test: Induction of apoptosis in MDA-MB-231 breast cancer cells after 96 hr at 0.5E-6M; format: functional, Homo sapiens; in short: as §2
MDA-MB-231 [6] = test: Induction of apoptosis in MDA-MB-231 breast cancer cells after 96 hr at 1E-6M; format: functional, Homo sapiens; in short: as §2
BT-20 = test: Inhibition of BT-20 breast cancer cell proliferation at 1E-7 M; Inhibitory activity; format: functional, cell-based; details: Homo sapiens
MCF7 = test: Inhibition of MCF-7 cell proliferation at 1E-7M; Inhibitory activity; format: functional, cell-based; details: Homo sapiens
NCI-H460 [7] = test: Suppression of H460 lung cancer cell apoptosis induced by 1E-6M 5-Cl-AHPN; From 34% to 9%; format: functional, Homo sapiens
In short: (§3)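 H460 and LNCaP cells (RPMI 1640, 10% FCS) treated 36 h with 1.0 × 10^-6 M inducer alone or with 1.0 × 10^-6 M antagonist. Cells trypsinized, fixed in 3.7% paraformaldehyde, stained with DAPI (50 µg/mL), and apoptotic nuclear morphology scored by fluorescence microscopy. Apoptosis = apoptotic/total cells × 100.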

LNCaP = test: Suppression of LNCaP prostate cancer cell apoptosis induced by 1E-6M 5-Cl-AHPN; From 31% to 15%; format: functional, Homo sapiens; in short: as §3
[8] = biological target: T1, Retinoic acid receptor alpha (Homo sapiens) (UniProt P10276); test: Transcriptional activation in CV-1 cells expressing RAR alpha at 1E-6M; format: functional, cell-based; details: Cercopithecidae
T1 sequence (whole entry): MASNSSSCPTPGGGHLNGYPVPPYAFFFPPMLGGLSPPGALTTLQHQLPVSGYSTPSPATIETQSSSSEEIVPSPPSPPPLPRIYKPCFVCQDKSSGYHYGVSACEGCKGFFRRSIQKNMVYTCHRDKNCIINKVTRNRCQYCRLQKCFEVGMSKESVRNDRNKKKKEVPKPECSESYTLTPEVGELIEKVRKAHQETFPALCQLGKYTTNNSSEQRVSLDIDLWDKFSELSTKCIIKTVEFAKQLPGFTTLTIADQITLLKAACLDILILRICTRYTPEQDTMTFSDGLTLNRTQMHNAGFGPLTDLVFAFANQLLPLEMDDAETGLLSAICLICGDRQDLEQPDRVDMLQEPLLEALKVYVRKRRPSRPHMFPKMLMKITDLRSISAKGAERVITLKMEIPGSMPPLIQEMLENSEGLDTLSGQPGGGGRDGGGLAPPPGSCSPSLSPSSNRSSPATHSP
In short: (§4)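 CV-1 cells in DMEM with 10% FCS, calcium-precipitate transfected with (TREpal)2-tk-CAT plus RAR expression vector and β-gal vector. After 20 h, switched to 5% charcoal-stripped FCS and treated 24 h. CAT activity normalized to β-gal and expressed relative to 1.0 × 10^-6 M trans-RA as 100%.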

[9] = biological target: T2, Retinoic acid receptor beta (Homo sapiens) (UniProt P10826); test: Transcriptional activation in CV-1 cells expressing RAR beta at 1E-6M; format: functional, cell-based; details: Cercopithecidae
T2 sequence (whole entry): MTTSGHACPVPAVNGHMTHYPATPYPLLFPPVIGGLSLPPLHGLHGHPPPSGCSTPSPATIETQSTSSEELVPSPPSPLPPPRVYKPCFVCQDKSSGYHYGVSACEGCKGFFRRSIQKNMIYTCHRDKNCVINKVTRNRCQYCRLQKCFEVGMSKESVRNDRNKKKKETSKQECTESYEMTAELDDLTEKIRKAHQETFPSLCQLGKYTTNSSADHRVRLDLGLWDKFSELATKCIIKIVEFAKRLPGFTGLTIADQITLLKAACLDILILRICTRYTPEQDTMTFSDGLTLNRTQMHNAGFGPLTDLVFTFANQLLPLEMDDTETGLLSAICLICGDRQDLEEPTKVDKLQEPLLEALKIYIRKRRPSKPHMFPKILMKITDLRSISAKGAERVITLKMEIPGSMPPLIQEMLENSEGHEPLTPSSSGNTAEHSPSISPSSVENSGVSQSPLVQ

[10] = biological target: T3, Retinoic acid receptor gamma (Homo sapiens) (UniProt P13631); test: Transcriptional activation in CV-1 cells expressing RAR gamma at 1E-6M; format: functional, cell-based; details: Cercopithecidae; in short: as §4
T3 sequence (whole entry): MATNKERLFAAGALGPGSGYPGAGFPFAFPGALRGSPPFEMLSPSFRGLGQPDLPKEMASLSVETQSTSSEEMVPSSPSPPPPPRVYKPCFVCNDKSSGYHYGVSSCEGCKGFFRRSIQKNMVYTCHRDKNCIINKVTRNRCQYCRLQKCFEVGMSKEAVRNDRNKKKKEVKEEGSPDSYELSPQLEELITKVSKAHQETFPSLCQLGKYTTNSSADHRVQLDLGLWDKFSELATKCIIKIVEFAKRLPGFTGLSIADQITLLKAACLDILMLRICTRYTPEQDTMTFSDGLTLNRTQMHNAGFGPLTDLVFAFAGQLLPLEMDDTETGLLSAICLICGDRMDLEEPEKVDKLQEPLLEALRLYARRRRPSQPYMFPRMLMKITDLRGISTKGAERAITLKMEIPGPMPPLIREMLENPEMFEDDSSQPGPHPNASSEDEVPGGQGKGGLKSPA

MDA-MB-468 = test: Inhibition of MDA-MB-468 cell proliferation at 0.5E-6M; Inhibitory activity; format: functional, cell-based; details: Homo sapiens
In short: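 MDA-MB-468 cells (1.0 × 10^5) seeded in DMEM/F12 with 5% FBS; after 24 h, 0.5 × 10^-6 M agent added, with or without 2.0 × 10^-6 M antagonist. Incubated 72 h, then proliferation read by colorimetric assay relative to the agent-alone control. Triplicates, 0.1% Me2SO.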

[11] = biological target: T4, Retinoic acid receptor RXR-alpha (Homo sapiens) (UniProt P19793); test: Displacement of [3H]9-cis-RA from Retinoic acid receptor RXR-alpha LBD
T4 sequence (whole entry): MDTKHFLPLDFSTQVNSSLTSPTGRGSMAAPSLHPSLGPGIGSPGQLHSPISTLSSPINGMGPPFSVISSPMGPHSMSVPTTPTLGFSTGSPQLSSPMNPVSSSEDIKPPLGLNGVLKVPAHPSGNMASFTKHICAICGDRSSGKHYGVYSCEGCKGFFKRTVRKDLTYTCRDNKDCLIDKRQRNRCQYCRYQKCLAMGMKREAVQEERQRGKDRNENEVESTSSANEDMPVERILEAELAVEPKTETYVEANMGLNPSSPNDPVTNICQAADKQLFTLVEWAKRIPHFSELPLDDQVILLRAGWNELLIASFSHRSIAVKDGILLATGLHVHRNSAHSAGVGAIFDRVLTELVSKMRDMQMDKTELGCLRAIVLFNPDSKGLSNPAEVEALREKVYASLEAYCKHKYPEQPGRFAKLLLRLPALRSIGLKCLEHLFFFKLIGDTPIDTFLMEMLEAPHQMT
In short: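 Bacterially expressed receptor LBDs (RARs as GST fusions, RXRα as His6 fusion; about 1.0 × 10^-8 M) incubated with 1.0 × 10^-9 M [11,12-3H2]9-cis-RA (43 Ci/mmol), with or without 1.0 × 10^-9 M unlabeled competitor. Bound and free radioligand separated by Sephadex G-50 gel filtration; mean ± SEM of three independent experiments.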

Structure (SMILES) | Inhibition (NCI-H460 [1]) [%] | Inhibition (NCI-H460 [2]) [%] | Apoptosis (HL-60 [3]) [%] | Apoptosis (HL-60 [4]) [%] | Apoptosis (MDA-MB-231 [5]) [%] | Apoptosis (MDA-MB-231 [6]) [%] | inhibition (BT-20) | inhibition (MCF7) | Suppression (NCI-H460 [7]) [%] | Suppression (LNCaP) [%] | Transcriptional activation [8] [%] | Transcriptional activation [9] [%] | Transcriptional activation [10] [%] | inhibition (MDA-MB-468) | Displacement [11] [%]
O=C(O)c1ccc2c(Cl)c(-c3ccc(O)c(C45CC6CC(CC(C6)C4)C5)c3)ccc2c1 | 56 | 71 | 62 | 94 | 21 | 41 | – | – | – | – | – | – | – | – | –
Cc1cc(/C=C/C(=O)O)ccc1-c1ccc(O)c(C23CC4CC(CC(C4)C2)C3)c1 | – | – | 10 | 95 | 5 | 30 | – | – | – | – | – | – | – | – | –
Cc1c(-c2ccc(O)c(C34CC5CC(CC(C5)C3)C4)c2)ccc2cc(C(=O)O)ccc12 | – | – | 29 | 70 | 14 | – | Inhibitory activity | Inhibitory activity | – | – | – | – | – | – | –
CC(=O)NCCCOc1cc(/C=C/C(=O)O)ccc1-c1ccc(O)c(C23CC4CC(CC(C4)C2)C3)c1 | – | – | 0 | 0 | 0 | 1 | – | – | 9 | 15 | – | – | – | – | –
CCOc1cc(/C=C/C(=O)O)ccc1-c1ccc(O)c(C23CC4CC(CC(C4)C2)C3)c1 | 14 | 52 | 0 | 29 | – | – | – | – | – | – | – | – | – | – | –
O=C(O)/C=C/c1ccc(-c2ccc(O)c(C34CC5CC(CC(C5)C3)C4)c2)cc1 [ADAROTENE] | – | – | 90 | 98 | 53 | 58 | – | – | – | – | 8 | 85 | 103 | – | –
O=C(O)/C=C/c1ccc(-c2ccc(O)c(C34CC5CC(CC(C5)C3)C4)c2)c(Cl)c1 | – | – | 51 | 94 | 31 | 43 | – | – | – | – | – | – | – | Active | 16
O=C(O)c1ccc2cc(-c3ccc(O)c(C45CC6CC(CC(C6)C4)C5)c3)ccc2c1 [O-DEMETHYLATED ADAPALENE] | 20 | 80 | 78 | 98 | 26 | 46 | – | – | – | – | 21 | 78 | 88 | – | –
